In brackets after ≈: the same amount, converted by molar mass.
Legend:
C. parvum [1] = assay: Mouse efficacy study; type: in vivo, C57BL/6 IFN-γ-knockout mice; conditions: oral 10 mg kg^−1, 5 days; nitazoxanide 100 mg kg^−1
C. parvum [2] = assay: Washout assay, nanoluciferase-expressing C. parvum; type: cell-based, Cryptosporidium parvum; conditions: regardless of the stage of drug exposure
How it was run: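 HCT-8 cells were grown to ~90% confluence, then infected with 400 nanoluciferase-expressing oocysts per well. Before infection, oocysts were primed for excystation with 10 mM HCl in water (10 min, 37 °C), then 2 mM sodium taurocholate in DPBS with Ca/Mg (10 min, 16 °C). Luminescence was read over time. RLU taken soon after infection served as day 0 and was used to normalize each timepoint.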

HsPI(4)K = HsPI(4)K (Homo sapiens, UniProt Q9UBF8); assay: PI; type: biochemical; conditions: HsPI(4)K IC50, 3 μM ATP
Cytotoxicity assay = type: cell-based, human; conditions: human, HepG2 cells (ATCC CRL-10741), HepG2 CC50, 96 h
C. parvum [3] = assay: Time-kill assay, nanoluciferase-expressing C. parvum; type: cell-based, Cryptosporidium parvum
CpPI(4)K = target: T1, CpPI(4)K (Cryptosporidium parvum, UniProt Q5CVD3); assay: PI; type: biochemical, C. parvum; conditions: CpPI(4)K IC50, 3 μM ATP
T1 sequence (Q5CVD3 1-1114): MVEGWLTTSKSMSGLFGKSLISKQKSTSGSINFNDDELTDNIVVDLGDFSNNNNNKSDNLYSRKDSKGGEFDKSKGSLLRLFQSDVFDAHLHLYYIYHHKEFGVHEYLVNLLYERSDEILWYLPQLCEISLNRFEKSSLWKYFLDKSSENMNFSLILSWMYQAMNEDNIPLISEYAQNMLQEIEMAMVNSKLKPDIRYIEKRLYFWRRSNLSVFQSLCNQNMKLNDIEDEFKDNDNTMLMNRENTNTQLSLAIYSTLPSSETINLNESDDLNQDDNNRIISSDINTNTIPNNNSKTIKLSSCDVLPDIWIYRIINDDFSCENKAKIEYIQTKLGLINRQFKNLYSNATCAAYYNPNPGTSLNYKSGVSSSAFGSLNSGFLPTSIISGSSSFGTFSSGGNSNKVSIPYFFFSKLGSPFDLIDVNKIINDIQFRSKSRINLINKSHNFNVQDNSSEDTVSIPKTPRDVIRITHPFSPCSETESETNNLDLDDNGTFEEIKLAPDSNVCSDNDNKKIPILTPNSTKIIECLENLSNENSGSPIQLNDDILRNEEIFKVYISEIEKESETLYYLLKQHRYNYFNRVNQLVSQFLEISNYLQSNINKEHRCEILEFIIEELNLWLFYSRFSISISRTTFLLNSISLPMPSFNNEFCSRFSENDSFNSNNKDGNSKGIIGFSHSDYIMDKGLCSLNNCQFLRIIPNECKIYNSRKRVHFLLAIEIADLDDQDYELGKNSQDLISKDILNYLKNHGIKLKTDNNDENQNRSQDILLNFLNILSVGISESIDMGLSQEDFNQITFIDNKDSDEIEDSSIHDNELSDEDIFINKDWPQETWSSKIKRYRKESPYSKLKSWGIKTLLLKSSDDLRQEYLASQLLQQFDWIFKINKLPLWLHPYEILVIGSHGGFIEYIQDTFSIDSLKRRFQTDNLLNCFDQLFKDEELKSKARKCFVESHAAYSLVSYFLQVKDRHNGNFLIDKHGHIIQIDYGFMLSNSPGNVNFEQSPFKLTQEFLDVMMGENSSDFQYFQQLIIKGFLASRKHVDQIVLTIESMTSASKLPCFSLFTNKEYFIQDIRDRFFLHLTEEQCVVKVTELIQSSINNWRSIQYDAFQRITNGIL
How it was run: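 Enzyme was pre-incubated with compound for 5 min at room temperature. The reaction was started with substrate mix at twice final strength (PI, ATP, Tris-HCl pH 7.5, DTT, 0.05% Triton X-100, MnCl2) and run 50 min at room temperature. ADP was measured by ADP-Glo luminescence. IC50s came from in-plate duplicate 10-point 3-fold dilutions, with DMSO and reference-inhibitor controls. The C. parvum enzymes (wild type and mutants) were full-length proteins expressed from baculovirus in Sf21 cells.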

C. parvum [4] = assay: Host cell invasion assay; type: cell-based, Cryptosporidium parvum; conditions: HCT-8, 3 h; EDI048 and KDU731 20 µM, wiskostatin 11.3 µM
How it was run: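 HCT-8 monolayers were 95–100% confluent. Compounds were added at twice the final concentration 1 h before infection with 50,000 primed oocysts per well. Plates were kept 3 h at 37 °C, 5% CO2, then washed with PBS-0.1% Tween 20, fixed in 4% PFA for 15 min at room temperature, permeabilized with 0.25% Triton X-100 and blocked in 4% BSA. Vacuoles were stained with fluorescein-VVL and nuclei with Hoechst, then imaged.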

C. parvum [5] = assay: Cytopathic effect; type: cell-based, Cryptosporidium parvum; conditions: read-out: Cp CPE EC50; C. parvum, HCT-8, 48 h
How it was run: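 HCT-8 cells were grown at 37 °C, 5% CO2 in RPMI-1640 with 10% heat-inactivated FBS. Oocysts were excysted in 10 mM HCl/HBSS for 10 min at 37 °C, then in 2 mM sodium taurocholate in L-15/UltraCULTURE medium for 5 min. Infected cells were seeded onto pre-spotted compound (10-point, 3-fold dilution; DMSO and reference-inhibitor controls) and incubated 48 h. Cells were then lysed for a viability read-out, and concentration-response curves were fitted.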

[6] = High-throughput equilibrium solubility; type: physicochemical; conditions: pH 6.8, aqueous buffer, thermodynamic from solid
How it was run: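 Equilibrium solubility was measured by a miniaturized shake-flask method with HPLC quantification.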

Plasma stability [7] = type: in vitro ADME; conditions: human
How it was run: (§1)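 Test compound was added to plasma and incubated at 37 °C in a shaking water bath, with samples taken at sequential timepoints. Samples were quenched with ice-cold acetonitrile and analysed by LC-MS/MS, and half-life was calculated from the depletion rate.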

[8] = Hepatocytes metabolic stability; type: in vitro ADME; conditions: human
How it was run: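 Test compound was incubated with liver microsomes or hepatocytes of each species, and parent depletion was quantified by LC-MS/MS. From this, in vitro half-life and intrinsic clearance were derived, along with predicted metabolic clearance and hepatic extraction ratio.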

[9] = Stability in intestinal S9 fraction; type: in vitro ADME; conditions: human
How it was run: (§2)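 Test compound added to intestinal S9 fraction of each species to start the reaction. Incubated in a shaking water bath at 37 °C, with samples taken at sequential timepoints. Samples quenched with ice-cold acetonitrile and analysed by LC-MS/MS. Half-life calculated from the rate of parent compound depletion.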

Plasma stability [10] = type: in vitro ADME; conditions: mouse
How it was run: as §1

[11] = Stability in intestinal S9 fraction; type: in vitro ADME; conditions: mouse
How it was run: as §2

Chain of HsPI(4)K (Q9UBF8 523-816 limits assumed): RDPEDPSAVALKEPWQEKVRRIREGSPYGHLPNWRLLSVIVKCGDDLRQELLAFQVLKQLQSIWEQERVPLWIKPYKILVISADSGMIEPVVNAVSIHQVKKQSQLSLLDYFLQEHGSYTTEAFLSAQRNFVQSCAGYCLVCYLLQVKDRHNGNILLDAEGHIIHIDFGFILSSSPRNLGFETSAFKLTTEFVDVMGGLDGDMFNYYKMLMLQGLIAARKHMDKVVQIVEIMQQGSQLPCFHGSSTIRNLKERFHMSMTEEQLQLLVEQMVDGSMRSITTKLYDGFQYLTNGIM

Row | EC50 (C. parvum [5]) [µM] | solubility [6] [µM] | half-life (Plasma stability [7]) [h] | Hepatocytes ER [8] [%] | half-life ([8]; hepatocytes) [min] | half-life [9] [h] | half-life (Plasma stability [10]) [min] | half-life [11] [h] | SMILES | efficacy in the mouse model (C. parvum [1]) | washout: cidal activity (C. parvum [2]) | IC50 (HsPI(4)K) [µM] | CC50 at 96 h (Cytotoxicity assay) [µM] | parasiticidal or parasitistatic (C. parvum [3]) | IC50 (CpPI(4)K) [µM] | sporozoite invasion (C. parvum [4])
1 |  |  |  |  |  |  |  |  | CC(=O)Oc1ccccc1C(=O)Nc1ncc([N+](=O)[O-])s1 [NTZ, Nitazoxanide, reference compound] | not efficacious | not cidal | > 30 | 34.9 | static | > 10 | 
2 |  |  |  |  |  |  |  |  | CN(C)C[C@H](O)Cn1c2ccc(Br)cc2c2cc(Br)ccc21 (racemic) [wiskostatin, reference compound] |  |  |  |  |  |  | prevented sporozoite invasion and formation of trophozoites
3 | 0.349 ± 0.181 | 37 (≈ 20.4 µg/mL) | > 2 | 95 | 4.8 | 3.58 | < 5 | 1.6 | CNC(=O)c1ccc(-c2cnn3ccc(C(=O)N(C[C@H]4CCC(=O)O4)c4ccc(OC(F)(F)F)cc4)cc23)cc1 [Compound 4, (R)-3-(4-(methylcarbamoyl)phenyl)-N-((5-oxotetrahydrofuran-2-yl)methyl)-N-(4-(trifluoromethoxy)phenyl)pyrazolo[1,5-a]pyridine-5-carboxamide] | poor in vivo efficacy |  | 1.38 ± 0.13 | 32.2 |  | 0.018 ± 0.011 | 

— article PMC11522000 (Nature Microbiology, 2024)
